Test results published in ChEMBL document CHEMBL4330181, “Cytosine-Based TET Enzyme Inhibitors” (ACS Med Chem Lett, 2019).
The source made the active and inactive calls. The rule behind the calls is not given here.

Key:
[1] = biological target: Methylcytosine dioxygenase TET1 (Homo sapiens) (UniProt Q8NFU7); experiment: Inhibition of recombinant human N-terminal FLAG-tagged TET1 (1418 to 2136 residues) expressed in baculovirus infected sf9 cells assessed as reduction in oxidation of methylated dsDNA at 100 uM after 2 hrs by chemiluminescence assay relative to control
In short: (§1)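 ELISA of oxidation of methylated double-stranded DNA by recombinant human TET1 or TET2, inhibitor tested at 100 μM. N = 3, mean ± SEM; two-way ANOVA.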

[2] = biological target: DNA (cytosine-5)-methyltransferase 3A (Homo sapiens) (UniProt Q9Y6K1); experiment: Inhibition of DNMT3A (unknown origin) at 500 uM
Mus musculus = species on record: Mus musculus; experiment: Inhibition of TET in mouse HT22 cells assessed as reduction in global DNA 5-hmc level at 10 uM after 24 hrs by spectrophotometric method; type: cell-based
In short: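 HT-22 immortalized mouse hippocampal neurons dosed at 10 μM in 1% DMSO for 24 h, then lysed; DNA extracted and 5hmC detected with a 5hmC-specific antibody, colorimetric read-out giving percent 5hmC of all cytosine species. Vehicle control; N = 6 biological replicates per group, mean ± SEM, one-way ANOVA.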

[3] = biological target: Methylcytosine dioxygenase TET2 (Homo sapiens) (UniProt Q6N021); experiment: Inhibition of recombinant human C-terminal His/N-terminal FLAG-tagged TET2 (1129 to 2002 residues) expressed in baculovirus infected sf9 cells assessed as reduction in oxidation of methylated dsDNA at 100 uM after 2 hrs by chemiluminescence assay relative to control; in short: as §1

Sequence of Methylcytosine dioxygenase TET1 (Homo sapiens) (Q8NFU7 whole entry, the tested form may be a part): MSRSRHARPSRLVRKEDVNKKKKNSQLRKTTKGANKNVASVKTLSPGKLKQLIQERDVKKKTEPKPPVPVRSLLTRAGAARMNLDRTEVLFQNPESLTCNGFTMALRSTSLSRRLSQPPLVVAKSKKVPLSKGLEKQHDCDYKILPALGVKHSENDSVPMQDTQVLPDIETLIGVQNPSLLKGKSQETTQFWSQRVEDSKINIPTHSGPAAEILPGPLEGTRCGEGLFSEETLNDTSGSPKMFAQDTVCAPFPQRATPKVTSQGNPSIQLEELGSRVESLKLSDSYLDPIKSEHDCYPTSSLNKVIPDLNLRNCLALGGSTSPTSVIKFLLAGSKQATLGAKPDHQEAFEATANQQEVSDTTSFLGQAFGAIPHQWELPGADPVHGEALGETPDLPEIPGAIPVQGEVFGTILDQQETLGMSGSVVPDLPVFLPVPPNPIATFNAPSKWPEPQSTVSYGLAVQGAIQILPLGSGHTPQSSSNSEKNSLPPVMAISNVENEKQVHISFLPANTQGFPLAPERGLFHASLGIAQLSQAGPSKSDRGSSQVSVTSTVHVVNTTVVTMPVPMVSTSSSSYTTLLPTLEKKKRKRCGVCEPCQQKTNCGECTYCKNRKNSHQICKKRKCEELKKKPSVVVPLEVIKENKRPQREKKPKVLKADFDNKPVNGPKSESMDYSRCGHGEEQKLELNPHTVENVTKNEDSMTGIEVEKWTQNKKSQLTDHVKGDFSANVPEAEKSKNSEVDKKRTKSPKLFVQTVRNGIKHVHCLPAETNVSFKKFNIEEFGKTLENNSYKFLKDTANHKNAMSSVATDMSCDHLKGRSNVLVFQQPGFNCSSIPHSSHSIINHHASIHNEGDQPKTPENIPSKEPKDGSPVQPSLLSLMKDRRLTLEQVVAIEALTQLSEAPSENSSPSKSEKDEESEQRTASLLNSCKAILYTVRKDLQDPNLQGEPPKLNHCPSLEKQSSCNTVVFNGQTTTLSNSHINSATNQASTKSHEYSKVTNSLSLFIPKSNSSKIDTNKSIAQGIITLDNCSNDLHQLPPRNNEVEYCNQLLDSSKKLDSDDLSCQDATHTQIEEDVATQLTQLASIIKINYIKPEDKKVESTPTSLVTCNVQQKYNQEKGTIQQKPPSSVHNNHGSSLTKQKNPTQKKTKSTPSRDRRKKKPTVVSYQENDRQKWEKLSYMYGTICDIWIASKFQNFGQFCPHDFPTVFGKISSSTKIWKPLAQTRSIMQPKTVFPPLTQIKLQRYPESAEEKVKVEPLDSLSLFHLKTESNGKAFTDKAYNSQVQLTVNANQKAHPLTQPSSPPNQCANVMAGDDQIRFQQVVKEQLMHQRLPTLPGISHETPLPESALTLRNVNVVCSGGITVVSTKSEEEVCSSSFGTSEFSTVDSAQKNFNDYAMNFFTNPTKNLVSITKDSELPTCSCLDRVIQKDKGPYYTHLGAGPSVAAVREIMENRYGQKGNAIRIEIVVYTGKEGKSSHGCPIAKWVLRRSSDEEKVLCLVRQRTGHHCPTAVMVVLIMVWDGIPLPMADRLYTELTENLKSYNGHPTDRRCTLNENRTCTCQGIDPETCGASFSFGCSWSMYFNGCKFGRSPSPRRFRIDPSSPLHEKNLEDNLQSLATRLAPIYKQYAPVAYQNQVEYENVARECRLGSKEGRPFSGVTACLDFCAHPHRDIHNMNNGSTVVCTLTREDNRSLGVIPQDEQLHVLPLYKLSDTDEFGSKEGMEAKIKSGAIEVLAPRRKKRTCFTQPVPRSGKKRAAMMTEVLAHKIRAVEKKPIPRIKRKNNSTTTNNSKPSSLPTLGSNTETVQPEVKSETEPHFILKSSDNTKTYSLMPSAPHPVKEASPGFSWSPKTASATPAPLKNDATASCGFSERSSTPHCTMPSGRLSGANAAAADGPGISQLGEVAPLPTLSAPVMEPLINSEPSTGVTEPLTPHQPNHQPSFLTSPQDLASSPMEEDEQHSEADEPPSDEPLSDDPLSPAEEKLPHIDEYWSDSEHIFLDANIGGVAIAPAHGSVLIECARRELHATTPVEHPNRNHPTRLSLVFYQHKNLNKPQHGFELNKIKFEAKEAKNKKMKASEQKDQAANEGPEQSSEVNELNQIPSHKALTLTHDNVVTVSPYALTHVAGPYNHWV
Sequence of DNA (cytosine-5)-methyltransferase 3A (Homo sapiens) (Q9Y6K1 whole entry, looked up): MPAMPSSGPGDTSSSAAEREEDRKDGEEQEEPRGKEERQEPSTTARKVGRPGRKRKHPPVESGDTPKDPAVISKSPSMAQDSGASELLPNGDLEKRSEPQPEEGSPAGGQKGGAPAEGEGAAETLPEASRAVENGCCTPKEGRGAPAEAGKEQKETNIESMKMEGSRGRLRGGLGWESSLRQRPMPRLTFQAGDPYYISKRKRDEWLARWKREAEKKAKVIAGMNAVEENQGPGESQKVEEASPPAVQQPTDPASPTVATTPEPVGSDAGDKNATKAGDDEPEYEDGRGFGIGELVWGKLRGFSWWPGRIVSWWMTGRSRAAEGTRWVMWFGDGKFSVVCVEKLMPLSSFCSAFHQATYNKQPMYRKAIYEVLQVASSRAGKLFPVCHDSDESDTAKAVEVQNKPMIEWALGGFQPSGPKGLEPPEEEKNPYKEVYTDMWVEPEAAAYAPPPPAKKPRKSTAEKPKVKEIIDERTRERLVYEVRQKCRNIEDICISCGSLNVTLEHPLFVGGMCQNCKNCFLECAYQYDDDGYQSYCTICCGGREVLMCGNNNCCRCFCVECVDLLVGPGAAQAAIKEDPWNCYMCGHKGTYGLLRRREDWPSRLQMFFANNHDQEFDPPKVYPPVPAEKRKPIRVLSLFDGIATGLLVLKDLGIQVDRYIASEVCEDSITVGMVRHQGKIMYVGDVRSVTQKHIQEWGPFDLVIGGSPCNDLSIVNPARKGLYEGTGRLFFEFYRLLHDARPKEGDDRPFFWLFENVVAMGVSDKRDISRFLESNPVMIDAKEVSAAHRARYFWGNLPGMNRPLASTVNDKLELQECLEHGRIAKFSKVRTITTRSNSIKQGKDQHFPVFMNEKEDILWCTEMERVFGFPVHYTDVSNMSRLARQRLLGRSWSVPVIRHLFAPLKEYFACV

Which inhibition [1] does the source give for `Nc1nc(=O)n(-c2cccc(-c3ccccc3)c2)cc1Cl` here?
The inhibition was “Active”.

What about the inhibition [2] of the same compound?
Its inhibition is “inactive”.

And the inhibition (Mus musculus)?
Its inhibition is “Active”.

Which inhibition [1] does the source give for `Nc1nc(=O)n(-c2ccccc2)cc1Cl` here?
The inhibition was 57%.

And the inhibition [3]?
Its inhibition is 43%.

What about the inhibition (Mus musculus) of the same compound?
The inhibition was “inactive”.

For `Nc1nc(=O)n(-c2ccccc2)cc1C(F)(F)F`, which inhibition [1] is on record?
The inhibition was “inactive”.

What about the inhibition [3] of the same compound?
Its inhibition is “inactive”.

What does the source list for `Nc1nc(=O)n(-c2ccccc2-c2ccccc2)cc1Cl`?
inhibition [1]: inactive; inhibition [3]: inactive

Which inhibition [1] does the source give for `Nc1nc(=O)n(-c2ccc(-c3ccccc3)cc2)cc1Cl` here?
Its inhibition is “inactive”.

And the inhibition [3]?
The inhibition was “inactive”.

Which results are given for `Nc1ccn(-c2ccccc2)c(=O)n1`?
inhibition [1]: inactive; inhibition [3]: inactive
